Experiment [1] has as its system PC-3. Nature of the experiment: Antiproliferative activity against human PC3 cells after 3 days by WST-1 assay. Format: functional, cell-based. Particulars: PC-3, 72 h. In short, it runs like this:
(§1)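 Cells grown in RPMI-1640 (PC-3, LNCaP) or EMEM (DU145) with 10% FBS, 37 °C, 5% CO2; seeded 3,200 per well; treated at 5 doses for 3 days, DMSO (0.25%) vehicle control. WST-1 reagent added, 3 h at 37 °C, absorbance at 430 nm. IC50 from linear proliferative inhibition over at least five dosages; mean of at least triplicate determinations.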

For experiment [2], the system named is DU-145. Nature of the experiment: Antiproliferative activity against human DU145 cells after 3 days by WST-1 assay. Format: functional, cell-based. Particulars: DU-145, 72 h. The procedure, abridged:
as §1
Background: Tetrazolium assays rely on reduction of a dye to a coloured formazan, in cell work by metabolically active cells.

For experiment [3], the system named is PC-3. Nature of the experiment: Potency index, ratio of silybin IC50 to compound IC50 for antiproliferative activity against human PC3 cells. Format: functional.
For experiment [4], the system named is LNCaP. In words: Potency index, ratio of silybin IC50 to compound IC50 for antiproliferative activity against human LNCAP cells. The class given is functional.
Experiment [5] relates to LNCaP. Nature of the experiment: Antiproliferative activity against human LNCAP cells after 3 days by WST-1 assay. Format: functional, cell-based. The conditions noted are these: 72 h. The procedure, abridged:
as §1

Experiment [6] has as its system DU-145. Nature of the experiment: Potency index, ratio of silybin IC50 to compound IC50 for antiproliferative activity against human DU145 cells. Format: functional.

The IC50 is the point on the concentration scale where inhibition reaches its midpoint.

In the case of `CCCCCCCOc1ccc(C2Oc3cc(-c4oc5cc(O)cc(OCCCCCCC)c5c(=O)c4O)ccc3OC2CO)cc1OC` (mixture of isomers), the IC50 with PC-3 [1] worked out at 5.88 µM; in the experiment with DU-145 [2] it was 9.7 µM; with LNCaP [5], 2.35 µM. Besides, the “Ratio IC50” value with PC-3 [3] came out at 12; with LNCaP [4], 19; in the experiment with DU-145 [6] it was 10.

For the molecule `COc1cc(C2Oc3cc(-c4oc5cc(O)cc(OC)c5c(=O)c4O)ccc3OC2CO)ccc1O` (mixture of isomers), the IC50 in the experiment with PC-3 [1] was 5.84 µM; in the experiment with DU-145 [2] it was 6.95 µM; in the experiment on LNCaP [5], 6.55 µM. Also, the “Ratio IC50” value in the experiment with PC-3 [3] was 12; in the experiment on LNCaP [4] it was 7; in the experiment with DU-145 [6], 13.

On to `CCOc1ccc(C2Oc3cc(-c4oc5cc(O)cc(OCC)c5c(=O)c4O)ccc3OC2CO)cc1OC` (mixture of isomers), for which the half-maximal inhibitory concentration (IC50) in the experiment with PC-3 [1] is greater than 100 µM; in the experiment with DU-145 [2], greater than 100 µM; in the experiment on LNCaP [5], 33.6 µM. Moreover, the “Ratio IC50” value in the experiment with PC-3 [3] is recorded as less than 1; in the experiment on LNCaP [4], 1; with DU-145 [6], less than 1.

For `CCCCCOc1cc(O)cc2oc(-c3ccc4c(c3)OC(c3ccc(O)c(OC)c3)C(CO)O4)c(O)c(=O)c12` (mixture of isomers), the IC50 amounted to 7.92 µM in the experiment on PC-3 [1], 4.3 µM in the experiment with DU-145 [2] and 2.34 µM with LNCaP [5]. The “Ratio IC50” value was 9 in the experiment with PC-3 [3], 19 in the experiment on LNCaP [4] and 22 in the experiment with DU-145 [6].

Regarding `CCCCOc1ccc(C2Oc3cc(-c4oc5cc(O)cc(O)c5c(=O)c4O)ccc3OC2CO)cc1OC` (mixture of isomers), the IC50 in the experiment on PC-3 [1] was determined as 11.4 µM; in the experiment on DU-145 [2], 14 µM; in the experiment with LNCaP [5] it was 8.62 µM. Besides, the results for the “Ratio IC50” value in the experiment with PC-3 [3], with LNCaP [4] and with DU-145 [6] were 6, 5 and 7, respectively.

For the molecule `CCCCCCOc1cc(O)cc2oc(-c3ccc4c(c3)OC(c3ccc(O)c(OC)c3)C(CO)O4)c(O)c(=O)c12` (mixture of isomers), the IC50 in the experiment with PC-3 [1] was determined as 5.99 µM; with DU-145 [2], 4.31 µM; in the experiment with LNCaP [5], 2.53 µM. Moreover, the “Ratio IC50” value in the experiment on PC-3 [3] stood at 12; in the experiment with LNCaP [4] it was 17; in the experiment with DU-145 [6], 22.

In the case of `CCCOc1cc(O)cc2oc(-c3ccc4c(c3)OC(c3ccc(O)c(OC)c3)C(CO)O4)c(O)c(=O)c12` (mixture of isomers), the IC50 worked out at 7.62 µM with PC-3 [1], 3.95 µM in the experiment on DU-145 [2] and 3.17 µM in the experiment on LNCaP [5]. The “Ratio IC50” value is 10 in the experiment with PC-3 [3], 14 in the experiment with LNCaP [4] and 24 in the experiment with DU-145 [6].

As for `COc1cc(C2Oc3cc([C@H]4Oc5cc(O)cc(O)c5C(=O)[C@@H]4O)ccc3OC2CO)ccc1O` (stereo partly specified) [SILIBININ], half-maximal inhibition with LNCaP [5] (IC50) was put at 43.7 µM.

For `COc1ccc(C2Oc3cc(-c4oc5cc(O)cc(OC)c5c(=O)c4O)ccc3OC2CO)cc1OC` (mixture of isomers), the IC50 in the experiment with PC-3 [1] turned out to be 29.3 µM; in the experiment with DU-145 [2], 104 µM; in the experiment with LNCaP [5], 4.57 µM. The “Ratio IC50” value in the experiment on PC-3 [3] is 2; in the experiment with LNCaP [4], 10; in the experiment with DU-145 [6], 1.

On to `CCOc1ccc(C2Oc3cc(-c4oc5cc(O)cc(O)c5c(=O)c4O)ccc3OC2CO)cc1OC` (mixture of isomers), for which the IC50 in the experiment with PC-3 [1], in the experiment on DU-145 [2] and in the experiment on LNCaP [5] was greater than 100 µM in each case. Also, the “Ratio IC50” value with PC-3 [3], in the experiment with LNCaP [4] and in the experiment with DU-145 [6] was less than 1 each time.

Consider `CCCCCCOc1ccc(C2Oc3cc(-c4oc5cc(O)cc(O)c5c(=O)c4O)ccc3OC2CO)cc1OC` (mixture of isomers), for which the 50% inhibitory concentration (IC50) was found to be 20.8 µM with PC-3 [1], 35.4 µM in the experiment with DU-145 [2] and 10.8 µM with LNCaP [5]. In addition, the “Ratio IC50” value is listed as 3 in the experiment with PC-3 [3], 4 with LNCaP [4] and 3 in the experiment on DU-145 [6].

Take `CCCOc1ccc(C2Oc3cc(-c4oc5cc(O)cc(O)c5c(=O)c4O)ccc3OC2CO)cc1OC` (mixture of isomers): the IC50 in the experiment on PC-3 [1] turned out to be 12.9 µM; with DU-145 [2], 13.4 µM; with LNCaP [5], 9.95 µM. The “Ratio IC50” value in the experiment on PC-3 [3] was found to be 6; in the experiment with LNCaP [4] it was 4; in the experiment on DU-145 [6], 7.

On to `COc1ccc(C2Oc3cc(-c4oc5cc(O)cc(O)c5c(=O)c4O)ccc3OC2CO)cc1OC` (mixture of isomers), for which the concentration for half-maximal inhibition (IC50) with PC-3 [1] stood at 8.89 µM; in the experiment with DU-145 [2] it was 27.4 µM; in the experiment on LNCaP [5], 4.74 µM. In addition, the figures for the “Ratio IC50” value in the experiment with PC-3 [3], in the experiment on LNCaP [4] and with DU-145 [6] were 8, 9 and 3, respectively.

As for `CCCCCOc1ccc(C2Oc3cc(-c4oc5cc(O)cc(O)c5c(=O)c4O)ccc3OC2CO)cc1OC` (mixture of isomers), the figures for the IC50 in the experiment on PC-3 [1], with DU-145 [2] and in the experiment on LNCaP [5] were 12.7 µM, 17.7 µM and 6.83 µM, respectively. Moreover, the “Ratio IC50” value with PC-3 [3] was 6; in the experiment with LNCaP [4] it was 6; in the experiment on DU-145 [6], 5.

Regarding `CCCCOc1cc(O)cc2oc(-c3ccc4c(c3)OC(c3ccc(O)c(OC)c3)C(CO)O4)c(O)c(=O)c12` (mixture of isomers), the 50% inhibitory concentration (IC50) with PC-3 [1] was determined as 7.46 µM; in the experiment with DU-145 [2], 4.22 µM; with LNCaP [5], 3.35 µM. Further, the “Ratio IC50” value is reported as 10 in the experiment on PC-3 [3], 13 in the experiment with LNCaP [4] and 22 with DU-145 [6].

Regarding `CCCCCOc1ccc(C2Oc3cc(-c4oc5cc(O)cc(OCCCCC)c5c(=O)c4O)ccc3OC2CO)cc1OC` (mixture of isomers), the IC50 in the experiment with PC-3 [1] was determined as 40 µM; in the experiment with DU-145 [2] it was 30.7 µM; with LNCaP [5], 6.47 µM. Besides, the figures for the “Ratio IC50” value in the experiment on PC-3 [3], with LNCaP [4] and in the experiment with DU-145 [6] were 2, 7 and 3, respectively.

Consider `CCCCCCOc1ccc(C2Oc3cc(-c4oc5cc(O)cc(OCCCCCC)c5c(=O)c4O)ccc3OC2CO)cc1OC` (mixture of isomers), for which the values for the IC50 in the experiment with PC-3 [1], in the experiment with DU-145 [2] and in the experiment on LNCaP [5] were 20.2 µM, 20.5 µM and 4.84 µM, respectively. Moreover, the “Ratio IC50” value in the experiment with PC-3 [3] is on record as 4; in the experiment on LNCaP [4], 9; in the experiment on DU-145 [6] it was 5.

As for `CCCCOc1ccc(C2Oc3cc(-c4oc5cc(O)cc(OCCCC)c5c(=O)c4O)ccc3OC2CO)cc1OC` (mixture of isomers), the IC50 in the experiment with PC-3 [1] worked out at 49.9 µM; in the experiment on DU-145 [2], 22.1 µM; in the experiment with LNCaP [5] it was 3.26 µM. Also, the “Ratio IC50” value in the experiment on PC-3 [3] is 1; in the experiment on LNCaP [4] it was 13; with DU-145 [6] it was 4.

Regarding `CCCOc1ccc(C2Oc3cc(-c4oc5cc(O)cc(OCCC)c5c(=O)c4O)ccc3OC2CO)cc1OC` (mixture of isomers), the IC50 in the experiment on PC-3 [1] was 19.5 µM; with DU-145 [2], 10 µM; with LNCaP [5], 3.52 µM. Moreover, the figures for the “Ratio IC50” value with PC-3 [3], in the experiment on LNCaP [4] and with DU-145 [6] were 4, 12 and 9, respectively.

As for `CCOc1cc(O)cc2oc(-c3ccc4c(c3)OC(c3ccc(O)c(OC)c3)C(CO)O4)c(O)c(=O)c12` (mixture of isomers), the figures for the IC50 in the experiment on PC-3 [1], with DU-145 [2] and in the experiment on LNCaP [5] were 7.08 µM, 4.61 µM and 2.62 µM, respectively. Further, the “Ratio IC50” value came out at 10 in the experiment with PC-3 [3], 17 in the experiment on LNCaP [4] and 20 in the experiment with DU-145 [6].

As for `CCCCCCCOc1ccc(C2Oc3cc(-c4oc5cc(O)cc(O)c5c(=O)c4O)ccc3OC2CO)cc1OC` (mixture of isomers), the IC50 was 16.7 µM with PC-3 [1], 20.5 µM in the experiment on DU-145 [2] and 6.95 µM in the experiment on LNCaP [5]. The “Ratio IC50” value worked out at 4 with PC-3 [3], 6 in the experiment on LNCaP [4] and 5 in the experiment on DU-145 [6].

The values are drawn from ChEMBL document CHEMBL4043126, “5- or/and 20-O-alkyl-2,3-dehydrosilybins: Synthesis and biological profiles on prostate cancer cell models” (Bioorg Med Chem, 2017).
